Test results reported in ChEMBL document CHEMBL4138161, “Discovery of simplified sampangine derivatives as novel fungal biofilm inhibitors” (Eur J Med Chem, 2018).
In brackets after ≈: the same amount, converted by molar mass. Activity calls are given as the source filed them. No cut-off for these calls is given here.

Columns and labels:
[1] = system: Caenorhabditis elegans; assay: Toxicity in Caenorhabditis elegans AU37 at 6.25 to 100 ug/ml after 2 days; type: organism-based; conditions: in vivo, 48 h
How it was run: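 Nematodes placed in medium containing a range of compound concentrations, held at 25 ℃ for 2 d, checked daily and photographed on day 2.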

[2] = system: Candida albicans; assay: Antifungal activity against Candida albicans infected in Sprague-Dawley rat vaginal infection model assessed as reduction in vaginal fungal burden at 1 mg/kg, administered intravaginally on day 1 to day 3 post fungal inoculation measured on day 4; type: functional, organism-based
How it was run: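 Ovariectomized rats inoculated intravaginally with 0.1 mL of 1×10^7 CFU/mL C. albicans on days 10, 11 and 12 after surgery. Compound in saline with 1% DMSO (2, 4, 8 mg/mL) given intravaginally on days 1–3 post-inoculation. On day 4, 100 µL vaginal fluid plated on chloramphenicol SDA agar for CFU counts.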

[3] = system: Trichophyton rubrum; assay: Antifungal activity against Trichophyton rubrum Cmccftla after 24 hrs by spectrophotometric analysis; type: functional
How it was run: (§1)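 Broth microdilution in RPMI 1640, inoculum 5×10^3 CFU/mL, compounds from 6.4 mg/mL DMSO stocks, 35 ℃ for 24 h. Growth read as OD600; MIC80 taken as lowest concentration giving 80% growth inhibition. Triplicate.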

[4] = system: Candida albicans; assay: Antibiofilm activity against Candida albicans SC5314 assessed down regulation of ALS3 gene at 0.4 ug/ml after 1 hr by qRT-PCR analysis; type: functional, organism-based
How it was run: (§2)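 Biofilm grown in dishes with 0.4 µg/mL compound or DMSO control for 1 h; total RNA isolated and transcripts quantified by real-time RT-PCR. Normalized to 18S rRNA, expressed as fold change vs untreated SC5314. Mean ± SD of three independent experiments.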

[5] = system: Candida albicans; assay: Antibiofilm activity against Candida albicans SC5314 cultured in YPD media containing 10% FBS assessed inhibition of yeast-to-hypha morphological transition after 3 hrs; type: functional, organism-based
How it was run: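 Yeast-to-hypha transition in YPD with 10% (v/v) FBS across compound concentrations; cell morphology photographed after 3 h at 37°C.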

[6] = system: Candida albicans; assay: Antifungal activity against fluconazole-resistant Candida albicans isolate J38 clinical isolate after 24 hrs by spectrophotometric analysis; type: functional; conditions: isolate J38, 24 h
How it was run: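 Broth microdilution (MIC80) against fluconazole-resistant clinical C. albicans isolates from a Shanghai hospital. Strains were grown in YPD at 30 ℃. Compounds came from 6.4 mg/mL DMSO stocks and were tested over a concentration series on 5×10^3 CFU/mL inoculum in RPMI 1640 at 35 ℃ for 24 h. OD600 was read; MIC80 is the lowest concentration giving 80% growth inhibition. Done in triplicate.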

[7] = system: Candida albicans; assay: Antibiofilm activity against Candida albicans SC5314 assessed as disruption of biofilm formation at 12.8 ug/ml; type: functional, organism-based
[8] = system: Candida parapsilosis; assay: Antifungal activity against Candida parapsilosis 22019 after 24 hrs by spectrophotometric analysis; type: functional; conditions: Lodderomyces parapsilosis, 22019, 24 h; how it was run: as §1
[9] = system: Staphylococcus aureus; assay: Antibacterial activity against Staphylococcus aureus NRS271 after 24 hrs; type: functional; conditions: NRS271, 24 h
[10] = system: Candida albicans; assay: Antibiofilm activity against Candida albicans SC5314 assessed down regulation of HWP1 gene at 0.4 ug/ml after 1 hr by qRT-PCR analysis; type: functional, organism-based; how it was run: as §2
[11] = system: Candida albicans; assay: Antibiofilm activity against Candida albicans SC5314 assessed as disruption of biofilm formation at 6.4 ug/ml; type: functional, organism-based

Row | Structure (SMILES) | Activity [1] | Activity [2] | MIC80 [3] [µg/mL] | Activity [4] | Activity [5] | MIC80 [6] [µg/mL] | Activity [7] | MIC80 [8] [µg/mL] | MIC80 [9] [µg/mL] | Activity [10] | Activity [11]
1 | CCCc1ccnc2c1C(=O)c1sc([N+](=O)[O-])cc1C2=O | Non-Toxic | Active | 2 (≈ 6.62 µM) | Active | Dose-dependent effect | 1 (≈ 3.31 µM) | Active | 0.5 (≈ 1.65 µM) | > 128 | Active | –
2 | CCc1ccnc2c1C(=O)c1sc([N+](=O)[O-])cc1C2=O | Non-Toxic | Active | 0.5 (≈ 1.73 µM) | Active | Dose-dependent effect | 0.25 (≈ 0.867 µM) | – | 1 (≈ 3.47 µM) | > 128 | Active | Active
